# Measured values reported in ChEMBL document CHEMBL3286187, “Synthesis, antibacterial and antitubercular activities of benzimidazole bearing substituted 2-pyridone motifs” (Eur J Med Chem, 2014).
# Key:
# Streptococcus pyogenes = experiment: Antimicrobial activity against Streptococcus pyogenes MTCC-442 after 24 hrs by broth dilution method; assay type: functional; conditions: MTCC-442, 24 h
# How it was run: (§1)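 NCCLS broth dilution in Mueller Hinton broth with 2% DMSO as vehicle. Primary screen at 1000, 500 and 250 µg/mL; actives retested at 200 to 6.25 µg/mL. Inoculum 10⁶ CFU/mL, set by turbidity. Incubated 24 h at 37 °C; growth read visually and spectrophotometrically. MIC is the lowest concentration arresting growth. Chloramphenicol was the positive control; DMSO and water were negative controls.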
# Escherichia coli = experiment: Antimicrobial activity against Escherichia coli MTCC-443 after 24 hrs by broth dilution method; assay type: functional; conditions: MTCC-443, 24 h; how it was run: as §1
# [1] = tested on: Mycobacterium tuberculosis; experiment: Antitubercular activity against Mycobacterium tuberculosis H37Rv ATCC 27294 after 5 to 8 days by BACTEC 12B method; assay type: functional
# Staphylococcus aureus [2] = experiment: Antimicrobial activity against Staphylococcus aureus MTCC-96 after 24 hrs by broth dilution method; assay type: functional; conditions: MTCC-96, 24 h; how it was run: as §1
# Pseudomonas aeruginosa = experiment: Antimicrobial activity against Pseudomonas aeruginosa MTCC-1688 after 24 hrs by broth dilution method; assay type: functional; conditions: MTCC-1688, 24 h; how it was run: as §1
# Vero = experiment: Cytotoxicity against african green monkey Vero cells after 72 hrs by MTS-PMS method; assay type: cell-based; conditions: Chlorocebus sabaeus
# How it was run: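 Vero cells in DMEM with 10% FBS at 37 °C, 5% CO2, diluted to 10^6 cells/mL. Threefold serial dilutions gave final […] to 0.12 µg/mL with 1% DMSO. Incubated 72 h, washed with HBSS, then MTS-PMS (100:20) added for 3 h; absorbance read at 490 nm. Triplicate wells, assay repeated three times. Controls set as 100% viability; IC50 taken as 50% growth inhibition.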
# Staphylococcus aureus [3] = experiment: Antimicrobial activity against methicillin-resistant Staphylococcus aureus ATCC 43300 after 24 hrs by broth dilution method; assay type: functional; conditions: ATCC 43300, 24 h
# How it was run: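 Broth dilution per NCCLS in Mueller Hinton broth; compounds in 2% DMSO, 1000 µg/mL stock; primary screen 1000, 500, 250 µg/mL, then secondary dilutions 200 to 6.25 µg/mL. Inoculum 10⁶ CFU/mL by turbidity; 24 h at 37 °C, growth read visually and spectrophotometrically. MIC = lowest concentration arresting growth. DMSO/water negative control; chloramphenicol positive control.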
# Staphylococcus aureus [4] = experiment: Ratio of ciprofloxacin MIC to compound MIC for methicillin-resistant Staphylococcus aureus ATCC 43300 after 24 hrs by broth dilution method; assay type: functional
# Staphylococcus aureus [5] = experiment: Ratio of chloramphenicol MIC to compound MIC for methicillin-resistant Staphylococcus aureus ATCC 43300 after 24 hrs by broth dilution method; assay type: functional
SMILES,MIC (Streptococcus pyogenes),MIC (Escherichia coli),MIC [1],MIC (Staphylococcus aureus [2]),MIC (Pseudomonas aeruginosa),IC50 (Vero),MIC (Staphylococcus aureus [3]),Ratio (Staphylococcus aureus [4]),Ratio (Staphylococcus aureus [5])
C/C(=N\NC(=O)CC#N)c1nc2ccccc2[nH]1,1000 µg/mL,> 1000 µg/mL,> 39.4 µg/mL,1000 µg/mL,> 1000 µg/mL,,,,
C/C(=N\n1c(N)c(C#N)c(-c2ccc([N+](=O)[O-])cc2)c(C#N)c1=O)c1nc2ccccc2[nH]1,500 µg/mL,500 µg/mL,> 39.4 µg/mL,500 µg/mL,500 µg/mL,,,,
C/C(=N\n1c(/N=C/c2ccccc2)c(C#N)c(-c2ccc([N+](=O)[O-])cc2)c(C#N)c1=O)c1nc2ccccc2[nH]1,500 µg/mL,500 µg/mL,35.2 µg/mL,500 µg/mL,500 µg/mL,17.6 µg/mL,,,
C/C(=N\n1c(/N=C/c2ccccc2O)c(C#N)c(-c2ccc([N+](=O)[O-])cc2)c(C#N)c1=O)c1nc2ccccc2[nH]1,250 µg/mL,500 µg/mL,31.6 µg/mL,500 µg/mL,500 µg/mL,19.8 µg/mL,,,
C/C(=N\n1c(/N=C/c2cccc(O)c2)c(C#N)c(-c2ccc([N+](=O)[O-])cc2)c(C#N)c1=O)c1nc2ccccc2[nH]1,500 µg/mL,500 µg/mL,30.2 µg/mL,100 µg/mL,250 µg/mL,17 µg/mL,,,
C/C(=N\n1c(/N=C/c2ccc(O)cc2)c(C#N)c(-c2ccc([N+](=O)[O-])cc2)c(C#N)c1=O)c1nc2ccccc2[nH]1,250 µg/mL,250 µg/mL,30.9 µg/mL,500 µg/mL,500 µg/mL,13.7 µg/mL,,,
C/C(=N\n1c(/N=C/c2cccc(F)c2)c(C#N)c(-c2ccc([N+](=O)[O-])cc2)c(C#N)c1=O)c1nc2ccccc2[nH]1,125 µg/mL,100 µg/mL,25.4 µg/mL,100 µg/mL,250 µg/mL,23.6 µg/mL,,,
C/C(=N\n1c(/N=C/c2ccc(F)cc2)c(C#N)c(-c2ccc([N+](=O)[O-])cc2)c(C#N)c1=O)c1nc2ccccc2[nH]1,100 µg/mL,250 µg/mL,27.1 µg/mL,250 µg/mL,250 µg/mL,24.8 µg/mL,,,
C/C(=N\n1c(/N=C/c2ccccc2Cl)c(C#N)c(-c2ccc([N+](=O)[O-])cc2)c(C#N)c1=O)c1nc2ccccc2[nH]1,62.5 µg/mL,100 µg/mL,2.65 µg/mL,50 µg/mL,125 µg/mL,> 39.4 µg/mL,,,
C/C(=N\n1c(/N=C/c2cccc(Cl)c2)c(C#N)c(-c2ccc([N+](=O)[O-])cc2)c(C#N)c1=O)c1nc2ccccc2[nH]1,50 µg/mL,50 µg/mL,0.85 µg/mL,25 µg/mL,62.5 µg/mL,> 39.4 µg/mL,> 50 µg/mL,,
C/C(=N\n1c(/N=C/c2ccc(Cl)cc2)c(C#N)c(-c2ccc([N+](=O)[O-])cc2)c(C#N)c1=O)c1nc2ccccc2[nH]1,50 µg/mL,100 µg/mL,1.79 µg/mL,62.5 µg/mL,100 µg/mL,> 39.4 µg/mL,,,
C/C(=N\n1c(/N=C/c2ccccc2C)c(C#N)c(-c2ccc([N+](=O)[O-])cc2)c(C#N)c1=O)c1nc2ccccc2[nH]1,100 µg/mL,250 µg/mL,9.17 µg/mL,125 µg/mL,250 µg/mL,34.5 µg/mL,,,
C/C(=N\n1c(/N=C/c2cccc(C)c2)c(C#N)c(-c2ccc([N+](=O)[O-])cc2)c(C#N)c1=O)c1nc2ccccc2[nH]1,100 µg/mL,100 µg/mL,2.07 µg/mL,100 µg/mL,100 µg/mL,> 39.4 µg/mL,,,
C/C(=N\n1c(/N=C/c2ccc(C)cc2)c(C#N)c(-c2ccc([N+](=O)[O-])cc2)c(C#N)c1=O)c1nc2ccccc2[nH]1,125 µg/mL,250 µg/mL,6.28 µg/mL,250 µg/mL,250 µg/mL,> 39.4 µg/mL,,,
COc1cccc(/C=N/c2c(C#N)c(-c3ccc([N+](=O)[O-])cc3)c(C#N)c(=O)n2/N=C(\C)c2nc3ccccc3[nH]2)c1,250 µg/mL,250 µg/mL,18 µg/mL,100 µg/mL,500 µg/mL,24.2 µg/mL,,,
COc1ccc(/C=N/c2c(C#N)c(-c3ccc([N+](=O)[O-])cc3)c(C#N)c(=O)n2/N=C(\C)c2nc3ccccc3[nH]2)cc1,250 µg/mL,500 µg/mL,23.5 µg/mL,250 µg/mL,500 µg/mL,25.4 µg/mL,,,
C/C(=N\n1c(/N=C/c2cccc([N+](=O)[O-])c2)c(C#N)c(-c2ccc([N+](=O)[O-])cc2)c(C#N)c1=O)c1nc2ccccc2[nH]1,500 µg/mL,250 µg/mL,28.3 µg/mL,250 µg/mL,500 µg/mL,27.6 µg/mL,,,
C/C(=N\n1c(/N=C/c2ccc([N+](=O)[O-])cc2)c(C#N)c(-c2ccc([N+](=O)[O-])cc2)c(C#N)c1=O)c1nc2ccccc2[nH]1,500 µg/mL,1000 µg/mL,32.2 µg/mL,500 µg/mL,1000 µg/mL,16.1 µg/mL,,,
C/C(=N\n1c(/N=C/c2cccc(Br)c2)c(C#N)c(-c2ccc([N+](=O)[O-])cc2)c(C#N)c1=O)c1nc2ccccc2[nH]1,25 µg/mL,25 µg/mL,10.3 µg/mL,12.5 µg/mL,25 µg/mL,> 39.4 µg/mL,12.5 µg/mL,2,4
C/C(=N\n1c(/N=C/c2ccc(Br)cc2)c(C#N)c(-c2ccc([N+](=O)[O-])cc2)c(C#N)c1=O)c1nc2ccccc2[nH]1,50 µg/mL,50 µg/mL,13.8 µg/mL,25 µg/mL,50 µg/mL,> 39.4 µg/mL,6.25 µg/mL,4,8
O=C(N[C@H](CO)[C@H](O)c1ccc([N+](=O)[O-])cc1)C(Cl)Cl [CHLORAMPHENICOL],50 µg/mL,50 µg/mL,,50 µg/mL,50 µg/mL,,50 µg/mL,,
O=C(O)c1cn(C2CC2)c2cc(N3CCNCC3)c(F)cc2c1=O [CIPROFLOXACIN],50 µg/mL,25 µg/mL,,50 µg/mL,,,,,
NNC(=O)c1ccncc1 [ISONIAZID],,,0.24 µg/mL,,,,,,
